Compound activity (PubChem)
T cell modulator: modulators of CD8 T cell-vesicle binding, primary screen, mouse 2C CD8+ T cells, flow cytometry; 2C CD8+ T cell-vesicle binding; stronger effect = lower value; response (vesicle binding), % at 7 µM; 330,000 compounds, 0.068% hits; AID 2052, 2009;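 active = response, share of CD8 T cells binding vesicles, and their 90th percentile fluorescence all below set limits, cut at about 80% in these data, passing the limit was not always enough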;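 also: values below 100% mean blocked vesicle binding to the CD8+ T cells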
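Assay system – 2C mouse CD8+ T cells · Also added – QL9-loaded Drosophila micro-vesicles · Timing – Cell–vesicle co-incubation 1.5 h at 37 °C, staining 20 min on ice · Signal – flow cytometry of vesicle-bound cells · Measure – percent CD8+ FL2 mean versus row control · Controls – Peptide-free naked vesicles (low) and QL9 vesicles with 0.7% DMSO vehicle (high)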
Myeloid diff MLP: induction of myeloid progenitor differentiation, primary screen, cell-based, flow cytometry, MLPCN library | ER-HoxA9 myeloid progenitors, lysozyme-GFP differentiation | calls only at 10 µM | 360,000 compounds, 1% hits | AID 624256, 2012;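 active = normalized GFP-positive differentiation at or above the plate's own cutoff, the solvent-only control mean plus 3 SD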;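 also: cells exposed to compound for four days before flow analysis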
Casp6 inh: human caspase-6 inhibitors, primary screen, biochemical, VEID-R110 fluorescence, single point, set 2; P55212; purified caspase-6, Z-VEID-R110 cleavage fluorescence; inhibition, % at 12.5 µM; 350,000 compounds, 0.53% hits;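 active = mean inhibition across replicates at least about 35%, with every replicate also reaching that limit, limit read from the data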;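 also: 0% = median of neutral control wells and 100% = no fluorescence left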
Target sequence (P55212 24-179 limits assumed): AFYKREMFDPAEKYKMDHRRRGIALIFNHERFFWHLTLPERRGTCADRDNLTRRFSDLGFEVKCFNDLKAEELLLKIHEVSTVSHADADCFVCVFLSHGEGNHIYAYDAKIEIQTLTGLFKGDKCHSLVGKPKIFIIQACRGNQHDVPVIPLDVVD
Target sequence (P55212 194-293 limits assumed): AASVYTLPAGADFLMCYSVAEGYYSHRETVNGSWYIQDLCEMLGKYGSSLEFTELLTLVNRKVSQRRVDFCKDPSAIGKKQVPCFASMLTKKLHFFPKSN
Vif inh: HIV Vif self-association inhibitors, primary screen, imaging, HEK293T, single point | inhibition, % at 7.49 µM | 340,000 compounds, 0.35% hits | HEK293T cells, Vif self-association by quenched fluorescence, 24 h; in the data active = inhibition above about 50%, passing the limit was not always enough
Myeloid diff CP1: inducers of myeloid progenitor differentiation, confirmation, cell-based, GFP/Mac1 flow cytometry, cherry pick 01; shares compounds with Myeloid diff MLP; ER-HoxA9 myeloid progenitors, GFP/Mac1 double-positive flow; calls only; 2,300 compounds, 2% hits; AID 651706, 2012;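 active = share of green or green-and-red cells above 9 and 9% in run 1 or 4 and 3% in run 2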
GFP autofluor: counter-screen for myeloid differentiation promoters: compound fluorescence | shares compounds with Myeloid diff MLP | ER-HoxA9 myeloid progenitors, no estrogen, GFP autofluorescence flow cytometry; vehicle wells 0%, positive control 100% | fluorescence response, % (test concentration not listed) | 2,300 compounds, 7.4% hits | AID 651707;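 active = over 5% cells positive for green fluorescent reporter, or over 2% positive for both it and APC stain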;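 also: range taken on the double positive population between DMSO and positive control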
* = called active by the depositor; i = inactive; . = no result given; + = active, no number. The list is not random: actives were taken first. Their share in the collection is about 1.4%.

SMILES | T cell modulator | Myeloid diff MLP | Casp6 inh | Vif inh | Myeloid diff CP1 | GFP autofluor
COc1ccc(/C=N/NC(=O)CSc2n[nH]c(=O)[nH]c2=O)cc1 | 324.7 | i | 3.3 | -1.1 | . | .
O=S(=O)(c1ccc(F)cc1)N1CCCCN2[C@@H](CO)[C@H](c3ccc(-c4ccccc4F)cc3)[C@@H]2C1 | . | . | -0.1 | . | . | .
CCCCn1nnc(NC(=O)c2sc3cc(Cl)ccc3c2Cl)n1 | 401.3 | i | . | 11.9 | . | .
CCC(=O)N[C@@H]1C=C[C@@H](CC(=O)NCCN2CCCCC2)O[C@H]1CO | . | . | -17.7 | . | . | .
C[C@@H]1CN([C@@H](C)CO)C(=O)c2cc(Br)cnc2O[C@H]1CN(C)CC1CCCC1 | . | . | -1.2 | . | . | .
CCOC(=O)C1(CC2CC2)CCN(C(=O)c2cccnc2C)CC1 | 247.9 | i | -0.6 | -6.7 | i | 0.3
CCCCCCOC(=O)C(C#N)c1nc2ccccc2nc1N1CCN(CC)CC1 (centres undefined) | 125.6 | + | . | 11.6 | i | 0.0
C[C@@H]1CCCCO[C@@H](CN(C)C(=O)CCCN(C)C)[C@H](C)CN([C@@H](C)CO)C(=O)c2cc(NC(=O)Nc3ccc(F)cc3)ccc2O1 | . | . | -1.7 | . | . | .
COc1ccccc1C(=O)NNC1=C(C(=O)C(F)(F)F)CCC1 | 564.8 | + | 3.3 | 9.0 | i | 1.6
COc1ccc(-n2sc3c(c2=S)-c2cc(OC)ccc2NC3(C)C)cc1 | 219.6 | i | . | 3.3 | . | .
COc1ccc(C(C#N)=Cc2ccc(OC)c(OC)c2)cc1 | . | i | -0.4 | 1.7 | . | .
FC(F)(F)c1ccccc1CN1CCN(C2CCCCCC2)CC1 | 210.4 | i | . | -1.9 | . | .
C[C@H](O)[C@@H]1C(=O)N2CCc3ccc(-c4ccccc4)cc3[C@@H]2C[C@@H]1N(C)C(=S)Nc1ccc(F)cc1 | . | i | -0.2 | . | i | 86.8*
CC(C)=CCN1CCN(Cc2ccc(N3CCNC3=O)cc2)CC1CCO (centres undefined) | 270.4 | i | -1.7 | -4.7 | . | .
CCC(=O)N(CCC(c1ccc(C)cc1)c1ccco1)Cc1ccco1 (centres undefined) | 178.7 | i | 2.4 | -12.7 | i | 0.2
COc1ccccc1CC1(C)NC(=O)N(CC(=O)N2CC(C)OC(C)C2)C1=O (centres undefined) | 226.5 | i | . | . | i | 0.3
C(=C\c1ccco1)/C1=NN(c2ccccc2)C(c2ccco2)C1 (centres undefined) | 236.7 | + | . | 2.9 | i | 2.5
Cc1csc(SCC(=O)Nc2sc3c(c2C#N)CCC3)n1 | 147.7 | i | . | -3.4 | i | 0.6
CCC(=O)N1C[C@@H](C)[C@@H](OC)CN(C)C(=O)c2cc(NC(=O)C3CC3)ccc2OC[C@H]1C | . | . | 2.7 | . | . | .
CCN(CC)c1ccc(N=C2C(=O)Nc3ccccc32)cc1 | . | i | 6.2 | -7.3 | i | 3.7*
CC(=O)C1=C(C)N=c2s/c(=C/c3ccc4c(c3)OCO4)c(=O)n2C1c1ccc(N(C)C)cc1 (centres undefined) | . | + | 2.2 | 6.9 | i | 22.4*
CCCN1CCC(N2CCN(c3cccc(C(F)(F)F)c3)CC2)CC1 | 287.1 | + | . | . | i | 0.0
COc1cccc(NC(=O)CN(C)C(=O)CCNC(=O)c2ccc(Br)cc2)c1 | 933.5 | i | 0.5 | 3.6 | . | .
COC(=O)C1CCN(CC(=O)N(C)c2c(N)n(Cc3ccccc3)c(=O)[nH]c2=O)CC1 | 745.5 | i | -2.6 | . | . | .
O=c1oc2c3c4c(cc2c(C(F)(F)F)c1CCN1CCOCC1)CCCN4CCC3 | 504.1 | + | . | 20.3 | i | 0.3
O=C(NCCN1CCOCC1)c1cccc(S(=O)(=O)N2CCCCCC2)c1 | 125.4 | i | . | 5.3 | . | .
Cc1cc(C(=O)C(C)OC(=O)c2ccc(NC(=O)CC#N)cc2)c(C)n1-c1ccc(OC(F)F)cc1 (centres undefined) | 246.4 | + | -0.4 | -12.6 | i | 18.4*
CCC(/C=C1\Oc2ccc(OC)cc2N1C)=C\c1sc2ccccc2[n+]1CCCS(=O)(=O)[O-] | . | i | -4.0 | 13.7 | i | 84.8*
O=C(NCCO)c1cccc(S(=O)(=O)N2CCCCC2)c1 | 721.2 | i | . | -0.5 | i | 0.3
